Results taken from BindingDB's records for doi:10.1021/jm0110439 (Ghent University, 2002).

These compounds were tested against T1, Adenosine receptor A1 (Rattus norvegicus, UniProt P25099) (assay: GTP-induced shift at rat Adenosine A1 receptor (A1AR)).
T1 sequence (P25099 whole entry): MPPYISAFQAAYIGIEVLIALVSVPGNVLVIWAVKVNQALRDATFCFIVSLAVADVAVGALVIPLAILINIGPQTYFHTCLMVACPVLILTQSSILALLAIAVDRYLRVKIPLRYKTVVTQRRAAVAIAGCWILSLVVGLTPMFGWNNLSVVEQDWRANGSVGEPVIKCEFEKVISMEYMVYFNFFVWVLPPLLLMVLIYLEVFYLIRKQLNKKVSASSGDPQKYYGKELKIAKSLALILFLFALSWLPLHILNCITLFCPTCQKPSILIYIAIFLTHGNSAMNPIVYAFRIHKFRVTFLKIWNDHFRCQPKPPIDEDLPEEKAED
Method in brief: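 GTP shift taken from these two Ki values. Done only for compounds giving >50% radioligand displacement at 10⁻⁶ M. At least three independent experiments in duplicate.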

Row | Structure (SMILES) | GTP shift
1 | O=C(N[C@@H]1[C@@H](O)[C@H](n2cnc3c(NC4CCCC4)ncnc32)O[C@@H]1CO)c1ccc(F)c(Cl)c1 [3-Chloro-N-[5-(6-cyclopentylamino-purin-9-yl)-4-hydroxy-2-hydroxymethyl-tetrahydro-furan-3-yl]-4-fluoro-benzamide] | 0.7
2 | Cn1cnc2c(NC3CCCC3)ncnc21 | 0.94
3 | C[C@H]1O[C@@H](n2cnc3c(NC4CCCC4)ncnc32)[C@H](O)[C@H]1O [2-(6-Cyclopentylamino-purin-9-yl)-5-methyl-tetrahydro-furan-3,4-diol] | 6.4
4 | C[C@H]1O[C@@H](n2cnc3c(NC4CCCC4)ncnc32)[C@H](O)[C@H]1NC(=O)CCCc1cccs1 [N-[5-(6-Cyclopentylamino-purin-9-yl)-4-hydroxy-2-methyl-tetrahydro-furan-3-yl]-4-thiophen-2-yl-butyramide] | 0.7
5 | O=C(CCCc1cccs1)N[C@@H]1[C@@H](O)[C@H](n2cnc3c(NC4CCCC4)ncnc32)O[C@@H]1CO [N-[5-(6-Cyclopentylamino-purin-9-yl)-4-hydroxy-2-hydroxymethyl-tetrahydro-furan-3-yl]-4-thiophen-2-yl-butyramide] | 0.69
6 | Cc1ccc(C(=O)N[C@@H]2[C@@H](O)[C@H](n3cnc4c(NC5CCCC5)ncnc43)O[C@@H]2CO)cc1C [N-[5-(6-Cyclopentylamino-purin-9-yl)-4-hydroxy-2-hydroxymethyl-tetrahydro-furan-3-yl]-3,4-dimethyl-benzamide] | 0.73
7 | C[C@H]1O[C@@H](n2cnc3c(NC4CCCC4)ncnc32)[C@H](O)[C@H]1NC(=O)C1(c2ccccc2)CCCCC1 [1-Phenyl-cyclohexanecarboxylic acid [5-(6-cyclopentylamino-purin-9-yl)-4-hydroxy-2-methyl-tetrahydro-furan-3-yl]-amide] | 0.74
8 | C[C@H]1O[C@@H](n2cnc3c(NC4CCCC4)ncnc32)[C@H](O)[C@H]1NC(=O)C1(c2ccccc2)CCCC1 [1-Phenyl-cyclopentanecarboxylic acid [5-(6-cyclopentylamino-purin-9-yl)-4-hydroxy-2-methyl-tetrahydro-furan-3-yl]-amide] | 0.84
9 | C[C@H]1O[C@@H](n2cnc3c(NC4CCCC4)ncnc32)[C@H](O)[C@H]1NC(=O)C1CCCC[C@H]1C(=O)c1cccs1 (some centres undefined) [2-(Thiophene-2-carbonyl)-cyclohexanecarboxylic acid [5-(6-cyclopentylamino-purin-9-yl)-4-hydroxy-2-methyl-tetrahydro-furan-3-yl]-amide] | 0.72
